Common to all, as to format: functional
Experiment [1] deals with Radical scavenging activity. Briefly: Antioxidant activity assessed as DPPH radical scavenging activity. Summed up: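 DPPH (250 μM in MeOH) added to methanolic compound solutions, seven serial […] dilutions giving a final range of 100 to 1.6 μg mL⁻¹. Quercetin and Trolox served as positive controls. Triplicate assays. SC₅₀ is the concentration (μg mL⁻¹) scavenging 50% of DPPH radicals, reported as mean (%RSD).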
(In general: DPPH is a stable violet radical that fades when it is reduced.)

The subject of the next experiment is Candida dubliniensis. Briefly: Antimicrobial activity against Candida dubliniensis ATCC 778157 by broth microdilution method. Summed up:
(§1)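 Broth microdilution in 96-well plates; compounds tested from 10 to 1000 μg/mL. MIC is the lowest concentration giving complete inhibition of the strain. Positive controls were bacitracine (0.2 UI mL⁻¹) and ketoconazole (100.0 μg mL⁻¹). Negative control was DMSO–sterile water (5:95, v/v). Run in duplicate per microorganism and repeated three times.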
Background: Dilution methods test growth across graded concentrations, often in twofold steps.

The test system of the next experiment is Nakaseomyces glabratus. Description: Antimicrobial activity against Candida glabrata ATCC 30070 by broth microdilution method. Put shortly: as §1
For the next experiment, the system named is Staphylococcus aureus. Description: Antimicrobial activity against Staphylococcus aureus ATCC 14458 by broth microdilution method. Summed up:
as §1

For experiment [2], the system named is Staphylococcus epidermidis. Briefly: Antimicrobial activity against Staphylococcus epidermidis ATCC 12228 by broth microdilution method. Summed up: as §1
The subject of the next experiment is Pseudomonas aeruginosa. Description: Antimicrobial activity against Pseudomonas aeruginosa ATCC 15442 by broth microdilution method. Put shortly:
as §1

In a further experiment the test system is Candida tropicalis. Briefly: Antimicrobial activity against Candida tropicalis ATCC 157 by broth microdilution method. Summed up: as §1
The next experiment deals with Escherichia coli. Description: Antimicrobial activity against Escherichia coli ATCC 10799 by broth microdilution method. Summed up:
as §1

Calls of active or inactive are those of the source. The calls are words filed in the database; no cut-off is given here.

As to `Cc1c(C)c2c(c(C)c1O)CCC(C)(C(=O)O)O2` (stereo unspecified), the SC50 in experiment [1] was 2.2 µg/mL.
Turning to `O=c1c(O)c(-c2ccc(O)c(O)c2)oc2cc(O)cc(O)c12`, the SC50 in experiment [1] was found to be 13 µg/mL.
`C[C@H]([C@H](C)Cc1ccc2c(c1)OCO2)[C@H](O)c1ccc2c(c1)OCO2` (relative stereo) [MAGNOVATIN A]: the MIC (in the experiment on Candida dubliniensis; against Nakaseomyces glabratus; in the experiment with Staphylococcus aureus; in experiment [2]; in the experiment with Pseudomonas aeruginosa; in the experiment with Candida tropicalis) was greater than 100 µg/mL in each case. For the same compound, the MIC in the experiment with Escherichia coli is greater than 100 µg/mL. The outcome in experiment [1] was inactive.
With `C/C=C/c1cc(OC)c2c(c1)[C@@H](C)[C@H](c1ccc(OC)c(OC)c1)O2` [ACUMINATIN], the MIC (against Candida dubliniensis; with Nakaseomyces glabratus; in the experiment on Staphylococcus aureus; in experiment [2]; against Pseudomonas aeruginosa; with Candida tropicalis) was greater than 100 µg/mL throughout. The compound also displayed an MIC against Escherichia coli greater than 100 µg/mL. Also, the outcome in experiment [1] was inactive.
With `C/C=C/c1cc(OC)c2c(c1)[C@@H](C)[C@H](c1ccc(O)c(OC)c1)O2` [LICARINE A], the MIC (in the experiment on Candida dubliniensis; in the experiment on Nakaseomyces glabratus; in the experiment with Staphylococcus aureus; in experiment [2]; in the experiment with Pseudomonas aeruginosa; in the experiment with Candida tropicalis) was greater than 100 µg/mL each time. In the experiment with Escherichia coli, the MIC is greater than 100 µg/mL. The SC50 in experiment [1] was 56.1 µg/mL.

Usually MIC stands for the lowest concentration found to suppress growth. A high value points to a need for much substance.

These data come from ChEMBL document CHEMBL1154215, “Constituents of the leaves of Magnolia ovata” (2009).
